Data from ChEMBL document CHEMBL2384903, “Highly efficient biocompatible neuroprotectants with dual activity as antioxidants and P2Y receptor agonists” (J Med Chem, 2013).
The source made the active and inactive calls. No cut-off for these calls is given here.

Legend:
[1] = Half life in human serum at 0.1 mg after 6 hrs by HPLC analysis; format: ADME, cell-free
Summary of the method: (§1)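 0.1 mg compound in water was mixed with human blood serum and RPMI-1640 medium (1:3 serum:medium) and incubated at 37 °C for 0−24 h. Remaining intact nucleotide was quantified from the change in its HPLC peak integration over time.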

[2] = Antioxidant activity assessed as free radical scavenging activity after 7 mins by ABTS radical cation decolorization assay; format: functional
Summary of the method: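 ABTS•+ is made from 7 mM ABTS and 2.45 mM persulfate (final), left in the dark at RT for 12–16 h, then diluted in water pH 7.4 to A734 0.80. It is mixed with compound or Trolox standard (final 0–60 μM), and A734 is read at exactly 7 min. Percent inhibition is plotted against concentration, with solvent blanks. Each run is done at least three times, in triplicate.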

[3] = Neuroprotective activity in rat primary cortical neurons assessed as decrease in FeSO4-induced oxidative stress measured cell vitality at 1 uM after 24 hrs by MTT assay relative to control; format: functional, cell-based; design: scale not given: the % may be the effect or the level left; details: Cerebral cortex neuron
Summary of the method: (§2)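 Cortical neurons came from 1-day-old rat brain, were trypsin-dissociated and plated on polyornithine. They were grown in serum-free DMEM/F12 with B-27, then Ara-C treated for 48 h. Cells were treated with 0.01−5 μM nucleotide before FeSO4 (3 μM final) for 24 h. MTT 1 mg/mL was applied for 2 h at 37 °C, formazan dissolved in DMSO, absorbance read at 550 nm. Viability was expressed relative to vehicle control, mean ± SD of three independent experiments in triplicate.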

P2Y purinoceptor 1 [4] = biological target: P2Y purinoceptor 1 (Homo sapiens, UniProt P47900); test: Agonist activity at human GFP-tagged P2Y1R transfected in human 1321N1 cells assessed as induction of intracellular calcium mobilization by fluorescence assay; format: functional, cell-based
P2Y purinoceptor 1 (Homo sapiens, UniProt P47900), sequence (P47900 whole entry): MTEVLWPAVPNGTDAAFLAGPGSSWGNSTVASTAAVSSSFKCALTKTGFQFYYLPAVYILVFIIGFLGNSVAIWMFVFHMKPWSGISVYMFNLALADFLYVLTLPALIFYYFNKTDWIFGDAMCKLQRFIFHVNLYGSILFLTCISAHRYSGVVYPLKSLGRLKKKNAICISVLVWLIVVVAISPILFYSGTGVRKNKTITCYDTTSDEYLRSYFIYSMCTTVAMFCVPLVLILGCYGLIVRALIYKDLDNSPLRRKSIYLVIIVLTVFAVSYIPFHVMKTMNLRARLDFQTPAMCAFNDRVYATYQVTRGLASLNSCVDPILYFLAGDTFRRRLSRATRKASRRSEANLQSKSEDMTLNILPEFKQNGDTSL

[5] = biological target: P2Y purinoceptor 12 (Rattus norvegicus) (UniProt Q9EPX4); test: Agonist activity at P2Y12R in rat PC12 cells assessed as decrease in FeSO4-induced ROS formation at 0.04 to 100 uM after 1 hr by DCFH-DA staining-based fluorometric analysis in presence of P2Y12R antagonist 2-MeS-AMP; format: cell-based; details: PC-12
P2Y purinoceptor 12 (Rattus norvegicus), sequence (Q9EPX4 whole entry): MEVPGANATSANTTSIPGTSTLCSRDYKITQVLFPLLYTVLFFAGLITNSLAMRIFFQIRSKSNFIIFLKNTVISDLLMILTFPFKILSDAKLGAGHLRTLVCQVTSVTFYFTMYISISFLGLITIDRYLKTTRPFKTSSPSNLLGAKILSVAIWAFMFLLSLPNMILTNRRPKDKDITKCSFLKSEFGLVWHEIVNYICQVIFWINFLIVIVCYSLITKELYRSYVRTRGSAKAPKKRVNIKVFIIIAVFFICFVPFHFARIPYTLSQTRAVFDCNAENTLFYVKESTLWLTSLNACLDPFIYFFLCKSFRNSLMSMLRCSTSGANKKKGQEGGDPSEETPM
Summary of the method: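 PC12 cells seeded 24 h in DMEM, pretreated with 50 μM 2-MeS-AMP for 20 min, then loaded with DCFH-DA (stock 2 mg/mL in ethanol, diluted 100-fold in PBS) for 20 min and washed. Test agent added at 0.04−100 μM final. Oxidation started with FeSO4 at 0.16 μM final. Incubated 1 h at 37 °C, fluorescence read at 485/530 nm. Inhibition of ROS compared with control lacking antagonist.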

[6] = Neuroprotective activity in rat primary cortical neurons assessed as decrease in FeSO4-induced oxidative stress measured cell viability after 24 hrs by MTT assay; format: functional, cell-based; details: Cerebral cortex neuron; summary of the method: as §2
PC-12 [7] = test: Antioxidant activity in rat PC12 cells assessed as inhibition of Fe2+-induced ROS production after 1 hr by DCFH-DA staining-based fluorometric analysis; format: functional, cell-based
Summary of the method: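 PC12 cells grown in DMEM, seeded 24 h. Loaded with DCFH-DA (ethanol stock diluted 100-fold in PBS) for 20 min, then probe removed. Nucleotides added at final 0.2–200 μM, and oxidation started with FeSO4 at final 0.16 μM. Fluorescence at 485/530 nm read during 1 h at 37 °C. […] Mean ± SD of two experiments.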

[8] = Antioxidant activity assessed as inhibiton of Fe2+-induced Fenton reaction-mediated hydroxyl radical formation from H2O2 measured for 150 secs by ESR analysis in presence of DMPO; format: functional
Summary of the method: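 Spin-trap ESR run at room temperature, final volume 100 μL. 5–500 μM compound is combined with ammonium iron(II) sulfate (1 mM stock) and Tris pH 7.4. After 30 s mixing, DMPO (100 mM stock) and H2O2 (100 mM stock) are added, with final pH 7.2–7.4. Spectrum is recorded 150 s after H2O2 at 9.76 GHz, 6.35 mW. Mean ± SD of three experiments.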

[9] = Metabolic stability in human serum assessed as compound remaining at 0.1 mg after 6 hrs by HPLC analysis; format: ADME, cell-free; details: read-out: Stability; summary of the method: as §1
Homo sapiens = species: Homo sapiens; test: Selectivity ratio of EC50 for human GFP-tagged P2Y11R to EC50 for human GFP-tagged P2Y1R
Summary of the method: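 1321N1 astrocytoma cells stably expressing human P2Y1-GFP or P2Y11-GFP were loaded with 2 μM fura-2 AM plus 0.02% pluronic acid in HEPES-buffered saline pH 7.4 for 30 min at 37 °C. They were then superfused at 37 °C with graded agonist concentrations. [Ca2+]i was read as the F340/F380 ratio (510 nm emission) in GFP-positive cells, at least 40 cells per point. EC50 came from concentration–response curves, n = 3.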

P2Y purinoceptor 11 = biological target: T1, P2Y purinoceptor 11 (Homo sapiens, UniProt Q96G91); test: Agonist activity at human GFP-tagged P2Y11R transfected in human 1321N1 cells assessed as induction of intracellular calcium mobilization by fluorescence assay; format: functional, cell-based
T1 sequence (Q96G91 whole entry): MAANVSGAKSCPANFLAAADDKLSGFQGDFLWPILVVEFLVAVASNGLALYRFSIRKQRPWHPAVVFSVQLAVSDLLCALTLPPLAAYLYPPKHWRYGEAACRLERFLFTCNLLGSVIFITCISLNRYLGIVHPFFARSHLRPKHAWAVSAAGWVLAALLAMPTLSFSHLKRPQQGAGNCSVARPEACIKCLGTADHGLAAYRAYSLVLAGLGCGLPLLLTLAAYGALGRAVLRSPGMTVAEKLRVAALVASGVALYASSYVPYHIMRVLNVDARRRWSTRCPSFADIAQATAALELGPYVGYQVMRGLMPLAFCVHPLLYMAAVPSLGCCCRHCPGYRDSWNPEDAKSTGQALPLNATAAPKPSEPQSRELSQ

PC-12 [10] = test: Cytotoxicity against rat PC12 cells assessed as cell viability up to 200 uM after 48 hrs by MTT assay; format: cell-based; details: pc-12, 48 h
Summary of the method: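 PC12 cells were exposed to compounds at various concentrations up to 200 μM for 48 h, and viability was measured by MTT assay.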

[11] = Antioxidant activity assessed as inhibiton of Fe2+-induced Fenton reaction-mediated hydroxyl radical formation from H2O2 relative to ATP; format: functional
Summary of the method: (§3)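 Fe(II)-H2O2 hydroxyl radical assay read by ESR with DMPO spin trap. Ammonium iron(II) sulfate (1 mM, stock) was added to 5−500 μM test compound, then 1 mM Tris pH 7.4. After 30 s mixing, DMPO then H2O2 were added. Final pH 7.2−7.4, 100 μL total, room temperature. Spectrum recorded 150 s after H2O2. IC50 given as mean ± SD of three experiments.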

[12] = Antioxidant activity assessed as inhibiton of Fe2+-induced Fenton reaction-mediated hydroxyl radical formation from H2O2 relative to trolox; format: functional; summary of the method: as §3
P2Y purinoceptor 1 [13] = biological target: P2Y purinoceptor 1 (Rattus norvegicus, UniProt P49651); test: Agonist activity at rat brain P2Y1R transfected in HEK293 cells assessed as induction of intracellular calcium mobilization by fluorescence assay; format: functional, cell-based
P2Y purinoceptor 1 (Rattus norvegicus, UniProt P49651), sequence (P49651 whole entry): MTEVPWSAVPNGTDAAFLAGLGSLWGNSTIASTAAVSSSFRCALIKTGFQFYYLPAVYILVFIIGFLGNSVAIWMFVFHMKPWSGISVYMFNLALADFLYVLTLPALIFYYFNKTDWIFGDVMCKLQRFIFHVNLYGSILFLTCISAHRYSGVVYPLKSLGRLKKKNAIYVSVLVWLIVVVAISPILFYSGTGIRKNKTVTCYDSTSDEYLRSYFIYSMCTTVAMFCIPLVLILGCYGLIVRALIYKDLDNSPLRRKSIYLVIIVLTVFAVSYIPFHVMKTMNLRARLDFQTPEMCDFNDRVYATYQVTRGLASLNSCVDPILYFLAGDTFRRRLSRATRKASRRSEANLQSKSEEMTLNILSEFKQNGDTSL

PC-12 [14] = test: Antioxidant activity in rat PC12 cells assessed as inhibition of Fe2+-induced ROS production at 100 uM after 1 hr by DCFH-DA staining-based fluorometric analysis relative to control; format: functional; details: PC-12, 1 h
Summary of the method: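 PC12 cells in DMEM were seeded 24 h, loaded 20 min with diluted DCFH-DA and washed. Nucleotides were then added at 0.2−200 μM final. Oxidation was started with FeSO4 at 0.16 μM final and plates were incubated 1 h at 37 °C. DCF fluorescence was read at 485/530 nm, and percent inhibition of ROS was taken against untreated oxidized control.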

[15] = Rattus norvegicus, PC-12, 1 h, read-out: IC50

Compound	IC50 [2] [µM]	EC50 (P2Y purinoceptor 1 [4]) [µM]	IC50 (PC-12 [7]; [15]) [µM]	IC50 [8] [µM]	EC50 (P2Y purinoceptor 11; read-out: EC50) [µM]	other results
B[P@@](=O)(OC[C@H]1O[C@@H](n2cnc3c(N)nc(Cl)nc32)[C@H](O)[C@@H]1O)OP(=O)(O)O	40	0.007	0.08	175	3.68	half-life [1]: 7 h; Activity [3]: < 60%; Activity [5]: inactive; EC50 [6]: 0.17 µM; remaining at 6 h [9]: 53%; Ratio EC50 (Homo sapiens): < 530
BP(=O)(OC[C@H]1O[C@@H](n2cnc3c(N)nc(Cl)nc32)[C@H](O)[C@@H]1O)OP(=O)(O)O (stereo not given in full)	–	–	–	–	–	Activity (PC-12 [10]): Non-toxic
Nc1ncnc2c1ncn2[C@@H]1O[C@H](COP(=O)(O)OP(=O)(O)OP(O)(O)=S)[C@@H](O)[C@H]1O	–	–	–	–	–	fold change (FC) [11]: 100; fold change (FC) [12]: 20
[BH3-]P(=O)(OC[C@H]1O[C@@H](n2cnc3c(N)nc(Cl)nc32)[C@H](O)[C@@H]1O)OP(=O)([O-])C(Cl)(Cl)P(=O)([O-])[O-].[Na+].[Na+].[Na+].[Na+] (stereo not given in full)	–	–	–	–	–	Activity (PC-12 [10]): Non-toxic
[BH3-][P@@](=O)(OC[C@H]1O[C@@H](n2cnc3c(N)ncnc32)[C@H](O)[C@@H]1O)OP(=O)([O-])[O-].[Na+].[Na+].[Na+]	26	0.3	1	47	–	remaining at 6 h [9]: 56%; EC50 (P2Y purinoceptor 11; 1321-n1): Not Active
[BH3-]P(=O)(OC[C@H]1O[C@@H](n2cnc3c(N)ncnc32)[C@H](O)[C@@H]1O)OP(=O)([O-])OP(=O)([O-])OP(=O)([O-])OP(=O)([O-])OC[C@H]1O[C@@H](n2cnc3c(N)ncnc32)[C@H](O)[C@@H]1O.[Na+].[Na+].[Na+].[Na+].[Na+] (stereo not given in full)	–	–	–	–	–	Activity (PC-12 [10]): Non-toxic
B[P@](=O)(OC[C@H]1O[C@@H](n2cnc3c(N)nc(Cl)nc32)[C@H](O)[C@@H]1O)OP(=O)(O)O	39	0.6	0.2	120	1	EC50 [6]: 0.4 µM; Ratio EC50 (Homo sapiens): < 530
B[P@](=O)(OC[C@H]1O[C@@H](n2cnc3c(N)ncnc32)[C@H](O)[C@@H]1O)OP(=O)(O)O	24	13	1	41	2.9	–
Nc1ncnc2c1ncn2[C@@H]1O[C@H](COP(=O)(O)OP(=O)(O)OP(=O)(O)O)[C@@H](O)[C@H]1O [ADENOSINE TRIPHOSPHATE]	60	–	–	> 500	–	inhibition at 100 µM (PC-12 [14]): 45%; IC50 (PC-12 [7]; pc-12): Not Active

Now from value to compound, other results behind:

IC50 [2] [µM]	EC50 (P2Y purinoceptor 1 [4]) [µM]	IC50 (PC-12 [7]; [15]) [µM]	IC50 [8] [µM]	EC50 (P2Y purinoceptor 11; read-out: EC50) [µM]	Compound	other results
24	0.15	0.18	131	1.4	B[P@@](=O)(OC[C@H]1O[C@@H](n2cnc3c(N)nc(Cl)nc32)[C@H](O)[C@@H]1O)OP(=O)(O)C(Cl)(Cl)P(=O)(O)O	–
30	0.024	21	170	1.7	Nc1ncnc2c1ncn2[C@@H]1O[C@H](COP(=O)(O)OP(=O)(O)O)[C@@H](O)[C@H]1O [ADENOSINE DIPHOSPHATE]	remaining at 6 h [9]: 32%
24	2.5	2.6	36	–	B[P@](=O)(OC[C@H]1O[C@@H](n2cnc3c(N)nc(Cl)nc32)[C@H](O)[C@@H]1O)OP(=O)(O)OP(=O)(O)O	–
23	0.074	1	66	–	B[P@@](=O)(OC[C@H]1O[C@@H](n2cnc3c(N)nc(Cl)nc32)[C@H](O)[C@@H]1O)OP(=O)(O)OP(=O)(O)O	EC50 (P2Y purinoceptor 1 [13]): 0.0045 µM
–	–	–	54	–	O=C(O)CN(CCN(CC(=O)O)CC(=O)O)CC(=O)O [EDETIC ACID]	–
> 60	0.2	0.4	59	–	B[P@@](=O)(OC[C@H]1O[C@@H](n2cnc3c(N)ncnc32)[C@H](O)[C@@H]1O)OP(=O)(O)OP(=O)(O)OP(=O)(O)OP(=O)(O)OC[C@H]1O[C@@H](n2cnc3c(N)ncnc32)[C@H](O)[C@@H]1O	EC50 (P2Y purinoceptor 11; 1321-n1): Not Active
> 60	0.76	29	75	–	Nc1ncnc2c1ncn2[C@@H]1O[C@H](COP(=O)(O)OP(=O)(O)OP(=O)(O)OP(=O)(O)OP(=O)(O)OC[C@H]2O[C@@H](n3cnc4c(N)ncnc43)[C@H](O)[C@@H]2O)[C@@H](O)[C@H]1O	–
27	0.95	0.19	60	0.13	B[P@](=O)(OC[C@H]1O[C@@H](n2cnc3c(N)nc(Cl)nc32)[C@H](O)[C@@H]1O)OP(=O)(O)C(Cl)(Cl)P(=O)(O)O	–
18	–	20	–	–	Cc1c(C)c2c(c(C)c1O)CCC(C)(C(=O)O)O2 (stereo not given) [TROLOX]	–
61	1.2	5	161	–	BP(=O)(OP(=O)(O)OP(=O)(O)OC[C@H]1O[C@@H](n2cnc3c(N)ncnc32)[C@H](O)[C@@H]1O)OP(=O)(O)OP(=O)(O)OC[C@H]1O[C@@H](n2cnc3c(N)ncnc32)[C@H](O)[C@@H]1O	–
> 60	3	1.2	47	–	B[P@](=O)(OC[C@H]1O[C@@H](n2cnc3c(N)ncnc32)[C@H](O)[C@@H]1O)OP(=O)(O)OP(=O)(O)OP(=O)(O)OP(=O)(O)OC[C@H]1O[C@@H](n2cnc3c(N)ncnc32)[C@H](O)[C@@H]1O	EC50 (P2Y purinoceptor 11; 1321-n1): Not Active
–	–	–	–	1.5	CSc1nc(N)c2ncn([C@@H]3O[C@H](COP(=O)(O)OP(=O)(O)O)[C@H](O)[C@H]3OC(=O)c3ccccc3)c2n1	–
